These compounds were tested against T1, C-C chemokine receptor type 1 (Homo sapiens, UniProt P32246) (assay: Displacement of [125I]MIP-1alpha from CCR1 in human THP1 cells).
T1 sequence (P32246 whole entry): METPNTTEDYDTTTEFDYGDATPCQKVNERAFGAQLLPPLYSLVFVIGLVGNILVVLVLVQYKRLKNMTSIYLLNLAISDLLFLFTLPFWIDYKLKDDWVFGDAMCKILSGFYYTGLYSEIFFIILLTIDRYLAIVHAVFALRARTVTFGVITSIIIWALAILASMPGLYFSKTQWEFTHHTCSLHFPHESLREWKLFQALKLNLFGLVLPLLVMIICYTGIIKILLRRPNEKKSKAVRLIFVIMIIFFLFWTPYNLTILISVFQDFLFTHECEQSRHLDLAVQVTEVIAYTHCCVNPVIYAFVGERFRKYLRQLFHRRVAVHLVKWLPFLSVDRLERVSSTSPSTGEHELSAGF
Format: cell-based, THP-1
Summary of the method: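 THP-1 cells, 1 × 105, mixed with WGA PS SPA beads in RPMI 1640 (no phenol red) with 50 mM HEPES, 5 mM MgCl2, 1 mM CaCl2, 0.1% BSA. Compound in 3-fold dilutions, 8 μM to 140 pM final. [125I]-MIP-1α at 0.1 nM final. Incubated 12 h at room temperature, imaged by LEADseeker. Duplicates; IC50 from four-parameter logistic fit after nonspecific correction.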

Row | Structure (SMILES) | IC50
1 | CC(C)[C@@H](NC(=O)Cc1ccc(Cl)cc1)C(=O)N1CCC(c2ccc(Cl)cc2)CC1 | 0.115 µM
2 | CSCCC(NC(=O)c1ccccc1)C(=O)N1CCC(O)(c2ccc(Cl)cc2)CC1 (centres undefined) | 0.539 µM
3 | Cc1ccc(C(=O)N[C@@H](C(=O)N2CCC(c3ccc(Cl)cc3)CC2)C(C)C)cc1 | 0.025 µM
4 | CC(C)[C@@H](NC(=O)c1cc2ccccc2s1)C(=O)N1CCC(c2ccc(Cl)cc2)CC1 | 0.058 µM
5 | CC(C)C(NC(=O)c1ccccc1)C(=O)N1CCC(c2ccc(F)cc2)CC1 (centres undefined) | 0.423 µM
6 | CC(O)C(NC(=O)c1ccccc1)C(=O)N1CCC(O)(c2ccc(Cl)cc2)CC1 (centres undefined) | 2.83 µM
7 | CC(C)C(=O)NC(C(=O)N1CCC(c2ccc(Cl)cc2)CC1)C(C)C (centres undefined) | 0.388 µM
8 | CC[C@@H](C)[C@@H](NC(=O)c1ccccc1)C(=O)N1CCC(c2ccc(Cl)cc2)CC1 | 0.045 µM
9 | CC(C)[C@@H](NC(=O)CCc1ccccc1F)C(=O)N1CCC(c2ccc(Cl)cc2)CC1 | 0.018 µM
10 | CCCC(NC(=O)c1ccccc1)C(=O)N1CCC(c2ccc(Cl)cc2)CC1 (racemic) | 0.12 µM
11 | CC(C)[C@@H](NC(=O)CC1CCCCC1)C(=O)N1CCC(c2ccc(Cl)cc2)CC1 | 0.008 µM
12 | CC[C@@H](NC(=O)CC(C)C)C(=O)N1CCC(c2ccc(Cl)cc2)CC1 | 0.152 µM
13 | CC(C)[C@@H](NC(=O)Cc1ccccc1)C(=O)N1CCC(c2ccc(Cl)cc2)CC1 | 0.03 µM
14 | CCCC(NC(=O)c1ccc2ccccc2c1)C(=O)N1CCC(c2ccc(Cl)cc2)CC1 (racemic) | 0.191 µM
15 | CC(C)[C@@H](NC(=O)Cc1cccc(F)c1)C(=O)N1CCC(c2ccc(Cl)cc2)CC1 | 0.044 µM
16 | CCCC(NC(=O)c1ccccc1)C(=O)N1CCC(O)(c2ccc(Cl)cc2)CC1 (centres undefined) | 0.521 µM
17 | CC(C)[C@@H](NC(=O)c1nc2ccccc2s1)C(=O)N1CCC(c2ccc(Cl)cc2)CC1 | 0.018 µM
18 | CC(C)C(NC(=O)c1ccccc1)C(=O)N1CCC(O)(c2ccc(Cl)cc2)CC1 (centres undefined) | 0.18 µM
19 | CC(C)C(NS(=O)(=O)Cc1ccccc1)C(=O)N1CCC(c2ccc(Cl)cc2)CC1 (centres undefined) | 0.303 µM
20 | CC(C)C(NC(=O)c1ccc2ccccc2c1)C(=O)N1CCC(c2ccc(Cl)cc2)CC1 (centres undefined) | 0.08 µM
21 | Cc1ccccc1CCC(=O)N[C@@H](C(=O)N1CCC(c2ccc(Cl)cc2)CC1)C(C)C | 0.019 µM
22 | Cc1ccccc1C(=O)N[C@@H](C(=O)N1CCC(c2ccc(Cl)cc2)CC1)C(C)C | 0.032 µM
23 | CC(C)CC(NC(=O)c1ccccc1)C(=O)N1CCC(O)(c2ccc(Cl)cc2)CC1 (centres undefined) | 0.324 µM

Row | Structure (SMILES) | IC50
24 | CC(C)[C@@H](NC(=O)C1CCCC1)C(=O)N1CCC(c2ccc(Cl)cc2)CC1 | 0.07 µM
25 | CC[C@@H](C)[C@@H](NC(=O)Cc1ccccc1)C(=O)N1CCC(c2ccc(Cl)cc2)CC1 | 0.038 µM
26 | CC(C)CCC(=O)N[C@@H](C(=O)N1CCC(c2ccc(Cl)cc2)CC1)C(C)C | 0.026 µM
27 | CC(C)(C)C(NC(=O)c1ccccc1)C(=O)N1CCC(c2ccc(Cl)cc2)CC1 (centres undefined) | 0.259 µM
28 | CC(C)CC(NC(=O)c1ccccc1)C(=O)N1CCC(c2ccc(Cl)cc2)CC1 (centres undefined) | 0.13 µM
29 | CC(C)[C@H](NC(=O)c1ccccc1)C(=O)N1CCC(c2ccc(Cl)cc2)CC1 | 14.9 µM
30 | CC[C@@H](NC(=O)c1ccccc1)C(=O)N1CCC(c2ccc(Cl)cc2)CC1 | 0.121 µM
31 | Cc1ccccc1C(=O)NC(C(=O)N1CCC(c2ccc(Cl)cc2)CC1)C(C)(C)C (centres undefined) | 0.262 µM
32 | CC(C)[C@@H](NC(=O)c1cccc(F)c1)C(=O)N1CCC(c2ccc(Cl)cc2)CC1 | 0.024 µM
33 | CC(C)C(NC(=O)c1ccccc1)C(=O)N1CCC(O)(c2ccc(F)cc2)CC1 (centres undefined) | 0.933 µM
34 | CC(C)CC(=O)N[C@@H](C(=O)N1CCC(c2ccc(Cl)cc2)CC1)C(C)C | 0.032 µM
35 | C/C=C(/NC(=O)c1ccccc1)C(=O)N1CCC(O)(c2ccc(Cl)cc2)CC1 | 0.37 µM
36 | CC(C)[C@@H](NC(=O)Cc1cccc(Cl)c1)C(=O)N1CCC(c2ccc(Cl)cc2)CC1 | 0.045 µM
37 | Cc1ccccc1C(=O)NC(CC(C)C)C(=O)N1CCC(c2ccc(Cl)cc2)CC1 (centres undefined) | 0.088 µM
38 | CC(C)[C@@H](NC(=O)c1ccc(F)cc1)C(=O)N1CCC(c2ccc(Cl)cc2)CC1 | 0.118 µM
39 | CC(C)C(NC(=O)Oc1ccccc1)C(=O)N1CCC(c2ccc(Cl)cc2)CC1 (centres undefined) | 0.265 µM
40 | Cc1cccc(CCC(=O)N[C@@H](C(=O)N2CCC(c3ccc(Cl)cc3)CC2)C(C)C)c1 | 0.022 µM
41 | CC(C)C(NC(=O)c1ccccc1)C(=O)N1CC=C(c2ccc(Cl)cc2)CC1 (centres undefined) | 0.185 µM
42 | CC(C)[C@@H](NC(=O)Cc1ccccc1F)C(=O)N1CCC(c2ccc(Cl)cc2)CC1 | 0.013 µM
43 | CC(C)[C@@H](NC(=O)NCc1ccccc1)C(=O)N1CCC(c2ccc(Cl)cc2)CC1 | 0.18 µM
44 | CC(C)[C@@H](NC(=O)CCc1ccc(F)cc1)C(=O)N1CCC(c2ccc(Cl)cc2)CC1 | 0.07 µM
45 | CC(C)C(NC(=O)c1ccccc1)C(=O)N1CCC(O)(c2ccc(Br)cc2)CC1 (centres undefined) | 0.172 µM
46 | CC(C)C(NC(=O)OCc1ccccc1)C(=O)N1CCC(O)(c2ccc(Cl)cc2)CC1 (centres undefined) | 0.854 µM

Row | Structure (SMILES) | IC50
47 | CCCC(NC(=O)c1ccccc1C)C(=O)N1CCC(c2ccc(Cl)cc2)CC1 (racemic) | 0.152 µM
48 | CC(C)[C@@H](NC(=O)NCCc1ccccc1)C(=O)N1CCC(c2ccc(Cl)cc2)CC1 | 0.543 µM
49 | CC[C@@H](NC(=O)CCc1ccccc1)C(=O)N1CCC(c2ccc(Cl)cc2)CC1 | 0.085 µM
50 | Cc1cccc(C(=O)N[C@@H](C(=O)N2CCC(c3ccc(Cl)cc3)CC2)C(C)C)c1C | 0.1 µM
51 | CC(C)C(NC(=O)c1ccccc1)C(=O)N1CCN(c2ccc(Cl)cc2)CC1 (centres undefined) | 0.525 µM
52 | CC(C)[C@@H](NC(=O)CC1CC1)C(=O)N1CCC(c2ccc(Cl)cc2)CC1 | 0.046 µM
53 | CC(C)C(NC(=O)c1ccccc1)C(=O)N1CCN(c2ccc(Cl)c(Cl)c2)CC1 (centres undefined) | 0.375 µM
54 | CC(C)C(NC(=O)OCc1ccccc1)C(=O)N1CCC(c2ccc(Cl)cc2)CC1 (centres undefined) | 1.08 µM
55 | CC(C)C(NC(=O)Cc1ccccc1)C(=O)N1CCC(c2ccc(Cl)cc2)CC1 (centres undefined) | 0.04 µM
56 | CC(C)[C@@H](NC(=O)Nc1ccccc1)C(=O)N1CCC(c2ccc(Cl)cc2)CC1 | 0.616 µM
57 | CC(C)[C@@H](NC(=O)CCCc1ccccc1)C(=O)N1CCC(c2ccc(Cl)cc2)CC1 | 0.095 µM
58 | CC[C@@H](NC(=O)Cc1ccccc1)C(=O)N1CCC(c2ccc(Cl)cc2)CC1 | 0.05 µM
59 | CC(C)C(NC(=O)c1ccccc1)C(=O)N1CCC(c2ccc(Cl)cc2)CC1 (centres undefined) | 0.055 µM
60 | O=C(N[C@@H](C(=O)N1CCC(c2ccc(Cl)cc2)CC1)C1CCCCC1)c1ccccc1 | 0.121 µM
61 | Cc1ccc(CC(=O)N[C@@H](C(=O)N2CCC(c3ccc(Cl)cc3)CC2)C(C)C)cc1 | 0.14 µM
62 | Cc1cccc(C)c1C(=O)N[C@@H](C(=O)N1CCC(c2ccc(Cl)cc2)CC1)C(C)C | 0.177 µM
63 | CC(C)[C@@H](NC(=O)CC1CCCC1)C(=O)N1CCC(c2ccc(Cl)cc2)CC1 | 0.02 µM
64 | CC(C)[C@@H](NC(=O)c1ccc(F)c(F)c1)C(=O)N1CCC(c2ccc(Cl)cc2)CC1 | 0.014 µM
65 | Cc1ccc(CCC(=O)N[C@@H](C(=O)N2CCC(c3ccc(Cl)cc3)CC2)C(C)C)cc1 | 0.105 µM
66 | CC[C@@H](C)[C@@H](NC(=O)CC(C)C)C(=O)N1CCC(c2ccc(Cl)cc2)CC1 | 0.034 µM
67 | CC(C)[C@@H](NC(=O)CCc1ccccc1)C(=O)N1CCC(c2ccc(Cl)cc2)CC1 | 0.04 µM
68 | CC(C)C(NC(=O)CCc1ccccc1)C(=O)N1CCC(c2ccc(Cl)cc2)CC1 (centres undefined) | 0.035 µM
69 | CC[C@@H](C)[C@@H](NC(=O)CCc1ccccc1)C(=O)N1CCC(c2ccc(Cl)cc2)CC1 | 0.066 µM
